Data set [1] deals with T1, Cocaine esterase (Homo sapiens, UniProt O00748).
T1 sequence (O00748 whole entry): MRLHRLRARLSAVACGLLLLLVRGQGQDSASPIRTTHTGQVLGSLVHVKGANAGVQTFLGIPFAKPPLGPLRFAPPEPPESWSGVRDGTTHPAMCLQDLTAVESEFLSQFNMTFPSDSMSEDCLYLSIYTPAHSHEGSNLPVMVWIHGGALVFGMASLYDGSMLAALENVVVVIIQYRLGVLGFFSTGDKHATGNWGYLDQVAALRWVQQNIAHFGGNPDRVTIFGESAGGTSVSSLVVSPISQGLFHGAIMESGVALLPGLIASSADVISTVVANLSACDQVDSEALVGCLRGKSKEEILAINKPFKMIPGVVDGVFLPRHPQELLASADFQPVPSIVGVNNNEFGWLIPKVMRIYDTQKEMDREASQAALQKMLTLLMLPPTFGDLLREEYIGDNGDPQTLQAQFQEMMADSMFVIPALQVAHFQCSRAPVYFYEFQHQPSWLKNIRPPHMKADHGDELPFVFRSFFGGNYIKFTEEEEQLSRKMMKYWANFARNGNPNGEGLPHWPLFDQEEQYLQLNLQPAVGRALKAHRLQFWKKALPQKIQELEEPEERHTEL
Briefly: Metabolic stability of the compound in human intestinal microsomes assessed as carboxylesterase-2-mediated hydrolysis by measuring intrinsic clearance at 1 uM in absence of NADPH. The data set is classed as ADME, Intestine. Put shortly:
(§1)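 Pooled mixed-gender human liver (N = 50) or intestinal (N = 6) microsomes at 0.5 or 0.76 mg/mL final, in 100 mM potassium phosphate pH 7.4, prewarmed 5 min at 37 °C. Substrate 1 µM, n = 2, final DMSO 0.025% and acetonitrile 0.98%. Aliquots taken over 0–60 min into acetonitrile with terfenadine internal standard. Parent loss by LC–MS/MS. CLint = 0.693·(mL incubation)/(t1/2·protein concentration).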

The target in data set [2] is T2, Liver carboxylesterase 1 (Homo sapiens, UniProt P23141).
T2 sequence (P23141 whole entry): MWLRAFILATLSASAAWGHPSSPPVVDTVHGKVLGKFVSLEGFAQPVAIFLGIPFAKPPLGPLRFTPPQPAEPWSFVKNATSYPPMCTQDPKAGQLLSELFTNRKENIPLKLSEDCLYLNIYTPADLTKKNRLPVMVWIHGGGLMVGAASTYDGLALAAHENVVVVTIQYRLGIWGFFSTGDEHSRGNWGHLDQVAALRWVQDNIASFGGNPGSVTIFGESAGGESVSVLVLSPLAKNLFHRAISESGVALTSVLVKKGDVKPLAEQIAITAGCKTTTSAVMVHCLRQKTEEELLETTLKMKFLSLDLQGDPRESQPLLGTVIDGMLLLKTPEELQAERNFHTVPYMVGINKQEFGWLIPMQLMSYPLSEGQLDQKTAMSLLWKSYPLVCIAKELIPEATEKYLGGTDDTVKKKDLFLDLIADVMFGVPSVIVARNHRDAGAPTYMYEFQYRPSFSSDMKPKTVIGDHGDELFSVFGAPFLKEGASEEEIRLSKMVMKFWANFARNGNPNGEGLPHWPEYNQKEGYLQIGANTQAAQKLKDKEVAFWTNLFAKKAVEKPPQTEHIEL
As to the kind of experiment: Metabolic stability of the compound in human liver microsomes assessed as carboxylesterase-1-mediated hydrolysis by measuring intrinsic clearance at 1 uM in absence of NADPH. The data set is classed as ADME. Put shortly: as §1
(In general: Liver microsomes are vesicles of endoplasmic reticulum, rich in cytochrome P450 enzymes.)

Data set [3] addresses T1, Cocaine esterase. As to the kind of experiment: (§2) Metabolic stability of the compound in human intestinal microsomes assessed as carboxylesterase-2-mediated hydrolysis by measuring half life in absence of NADPH. The data set is classed as ADME, Intestine. As to conditions: microsomes. Put shortly:
as §1

Data set [4] addresses T2, Liver carboxylesterase 1. As to the kind of experiment: (§3) Metabolic stability of the compound in human liver microsomes assessed as carboxylesterase-1-mediated hydrolysis by measuring half life in absence of NADPH. The data set is classed as ADME. As to conditions: microsomes. Put shortly: as §1
The target of data set [5] is T1, Cocaine esterase. Briefly: Metabolic stability of the compound assessed as recombinant carboxylesterase-2 (unknown origin)-mediated hydrolysis after 60 mins. The data set is classed as ADME. As to conditions: 1 h. Put shortly: (§4)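 Metabolite identification. Substrate at 10 µM final (DMSO stock diluted in acetonitrile) incubated 1 h at 37 °C, pH 7.4, n = 1, with one of: recombinant CE-1 bactosomes, recombinant CE-2 bactosomes, control E. coli cytosol, or human liver or intestinal microsomes. Quench in acetonitrile, centrifuge, dry supernatant under nitrogen, reconstitute in mobile phase. Metabolite formation read by LC–MS/MS.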

Data set [6] concerns the target T2, Liver carboxylesterase 1. Briefly: Metabolic stability of the compound assessed as recombinant carboxylesterase-1 (unknown origin)-mediated hydrolysis after 60 mins. The data set is classed as ADME. As to conditions: 1 h. Put shortly: as §4
Another data set has as its target T3, carboxylesterase-2 (Homo sapiens, UniProt O00748).
T3 sequence (O00748 whole entry): T1 sequence (O00748 whole entry)
The description is as §2. As to conditions: intestinal microsomes. The data set is classed as ADME, Intestine. Put shortly: as §1

The target of the next data set is T4, carboxylesterase-1 (Homo sapiens, UniProt P23141).
T4 sequence (P23141 whole entry): T2 sequence (P23141 whole entry)
The data set is described as §3. The data set is classed as ADME. As to conditions: liver microsomes. Put shortly: as §1

Consider nine molecules from ChEMBL document CHEMBL3112535, “Undesired versus designed enzymatic cleavage of linkers for liver targeting” (Bioorg Med Chem Lett, 2014).

`COC(=O)NCCCC(C)C(=O)Oc1ccc(Oc2ccc(CN(Cc3ccccc3)c3cccc(NS(C)(=O)=O)c3C)cc2)cc1` (centres undefined): the CL on Cocaine esterase [1] was found to be 2600 µL/min/mg. Further, the CLint at Liver carboxylesterase 1 [2] came out at 1000 µL/min/mg. For the same molecule, the t1/2 on Cocaine esterase [3] stood at 0.53 min; on Liver carboxylesterase 1 [4], 1.3 min.

Consider `C#CCC(CCCNC(=O)OC)C(=O)Oc1ccc(Oc2ccc(CN(Cc3ccccc3)c3cccc(NS(C)(=O)=O)c3C)cc2)cc1` (centres undefined), for which the CL on Cocaine esterase [1] was 1700 µL/min/mg. For the same molecule, the CLint at Liver carboxylesterase 1 [2] was 550 µL/min/mg. For the same molecule, the t1/2 on Cocaine esterase [3] was found to be 0.84 min; on Liver carboxylesterase 1 [4], 2.5 min.

With `COC(=O)NCCCC(C)(C)C(=O)Oc1ccc(Oc2ccc(CN(Cc3ccccc3)c3cccc(NS(C)(=O)=O)c3C)cc2)cc1`, the CL on Cocaine esterase [1] turned out to be 1000 µL/min/mg. Further, the CLint on Liver carboxylesterase 1 [2] was found to be 240 µL/min/mg. The t1/2 is 1.4 min on Cocaine esterase [3] and 5.7 min at Liver carboxylesterase 1 [4].

For the molecule `COC(=O)NCCCC(Cc1cn(Cc2ccccc2)nn1)C(=O)Oc1ccc(Oc2ccc(CN(Cc3ccccc3)c3cccc(NS(C)(=O)=O)c3C)cc2)cc1` (centres undefined), the Stability result at Cocaine esterase [5] is “Unstable”; on Liver carboxylesterase 1 [6] it was “Stable”. For the same molecule, the CL at Cocaine esterase [1] came to 480 µL/min/mg. The CLint at Liver carboxylesterase 1 [2] worked out at 140 µL/min/mg. Besides, the t1/2 was 1.9 min on Cocaine esterase [3] and 6.7 min on Liver carboxylesterase 1 [4].

Take `COC(=O)NCCCC(CC(C)C)C(=O)Oc1ccc(Oc2ccc(CN(Cc3ccccc3)c3cccc(NS(C)(=O)=O)c3C)cc2)cc1` (centres undefined): the CL at Cocaine esterase [1] turned out to be 220 µL/min/mg. Further, the CLint at Liver carboxylesterase 1 [2] is 82 µL/min/mg. In addition, the figures for the half-life on carboxylesterase-2 and at carboxylesterase-1 were 6.3 min and 17 min, respectively.

Consider `COC(=O)NCCCC(Cc1ccccc1)C(=O)Oc1ccc(Oc2ccc(CN(Cc3ccccc3)c3cccc(NS(C)(=O)=O)c3C)cc2)cc1` (centres undefined), for which the CL at Cocaine esterase [1] turned out to be 140 µL/min/mg. The CLint on Liver carboxylesterase 1 [2] came to 73 µL/min/mg. Moreover, the values for the t1/2 at Cocaine esterase [3] and at Liver carboxylesterase 1 [4] were 9.9 min and 19 min, respectively.

Consider `COC(=O)NCCCC(C)(Cc1ccccc1)C(=O)Oc1ccc(Oc2ccc(CN(Cc3ccccc3)c3cccc(NS(C)(=O)=O)c3C)cc2)cc1` (centres undefined), for which the Stability result on Cocaine esterase [5] is given as “Unstable”; on Liver carboxylesterase 1 [6], “Stable”. Moreover, on Cocaine esterase [1], the CL turned out to be 43 µL/min/mg. The CLint on Liver carboxylesterase 1 [2] was 19 µL/min/mg. Moreover, the t1/2 was determined as 32 min on Cocaine esterase [3] and 73 min at Liver carboxylesterase 1 [4].

`C#CCC(CCCNC(=O)OC)C(=O)OCCOc1ccc(Oc2ccc(CN(Cc3ccccc3)c3cccc(NS(C)(=O)=O)c3C)cc2)cc1` (centres undefined): the Stability result was “Unstable” at Cocaine esterase [5] and “Stable” on Liver carboxylesterase 1 [6]. For the same molecule, the CL on Cocaine esterase [1] was determined as 1900 µL/min/mg. Moreover, the CLint at Liver carboxylesterase 1 [2] was found to be 770 µL/min/mg. Further, the t1/2 at Cocaine esterase [3] is 0.73 min; at Liver carboxylesterase 1 [4], 1.8 min.

`COC(=O)NCCCC(Cc1cn(Cc2ccccc2)nn1)C(=O)OCCOc1ccc(Oc2ccc(CN(Cc3ccccc3)c3cccc(NS(C)(=O)=O)c3C)cc2)cc1` (centres undefined): the results for the Stability result at Cocaine esterase [5] and at Liver carboxylesterase 1 [6] were “Unstable” and “Stable”, respectively. For the same molecule, on Cocaine esterase [1], the CL turned out to be 240 µL/min/mg. Further, the CLint at Liver carboxylesterase 1 [2] came out at 170 µL/min/mg. Besides, the t1/2 on Cocaine esterase [3] is reported as 3.8 min; at Liver carboxylesterase 1 [4], 5.3 min.

As usually defined, the half-life is the time in which the quantity being followed falls by half.
